Results as given in ChEMBL document CHEMBL1137695, “Towards an efficient prodrug of the alkylating metabolite monomethyltriazene: synthesis and stability of N-acylamino acid derivatives of triazenes” (Eur J Med Chem, 2009).

What was measured:
[1] = Stability in phosphate buffer assessed as half life at pH 7.7 by HPLC; format: physicochemical
Procedure, shortened: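 Incubation at 37 °C in 0.066 M pH 7.7 isotonic phosphate buffer. Samples injected directly onto HPLC (acetonitrile:water 20:80 to 50:50, detection 290 nm). Half-life calculated from decline in substrate concentration; mean of at least 2 determinations ± SD.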

[2] = Octanol-phosphate buffer partition coefficient at pH 7.4 by HPLC; format: physicochemical
Procedure, shortened: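 Octanol and pH 7.4 phosphate buffer, each pre-saturated with the other, at 25 °C. Compound dissolved in octanol, then shaken with buffer for 30 min to equilibrium. Each phase analysed separately by HPLC (acetonitrile:water 20:80 to 50:50, 290 nm). P taken as ratio of octanol to buffer peak areas. Mean of at least 3 determinations ± SD.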

[3] = Stability in 80% human plasma assessed as half life by HPLC; format: ADME, cell-free
Procedure, shortened: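 Plasma pooled from seven healthy donors, stored at −18 °C. Incubation at 37 °C in 80% plasma diluted with 0.066 M pH 7.4 isotonic phosphate buffer. Aliquots taken over time, diluted with acetonitrile, centrifuged, supernatant analysed by HPLC at 290 nm. t1/2 fitted from substrate loss; mean of at least 3 determinations ± SD.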

| SMILES | half-life [1] | logD [2] | half-life [3] |
| --- | --- | --- | --- |
| CC(=O)N[C@@H](C)C(=O)N(C)/N=N/c1ccc(C(N)=O)cc1 | 18.4 h | 0.69 | 7.6 h |
| CC(=O)N[C@H](C(=O)N(C)/N=N/c1ccc(C#N)cc1)C(C)C | 84.3 h | 2.18 | 5.7 h |
| CC(=O)N[C@@H](C)C(=O)N(C)/N=N/c1ccc(C)cc1 | 46.5 h | 2.45 | 15.1 h |
| CCC(=O)N[C@@H](C)C(=O)N(C)/N=N/c1ccc(C#N)cc1 | 10.1 h | 1.87 | 1.3 h |
| CC(=O)N[C@@H](Cc1ccccc1)C(=O)N(C)/N=N/c1ccc(C#N)cc1 | 13.9 h | 2.76 | 2.4 h |
| CC(=O)N[C@@H](C)C(=O)N(C)/N=N/c1ccc(C#N)cc1 | 9.8 h | 1.41 | 1 h |
| C[C@H](NC(=O)c1ccccc1)C(=O)N(C)/N=N/c1ccc(C#N)cc1 | 9.2 h | 3.04 | 1.6 h |
| CC(=O)N[C@@H](C)C(=O)N(C)/N=N/c1ccc(Br)cc1 | 25.5 h | 2.8 | 5.7 h |
| CCCC(=O)N[C@@H](C)C(=O)N(C)/N=N/c1ccc(C#N)cc1 | 9.1 h | 2.28 | 1.1 h |
| CC(=O)N[C@@H](C)C(=O)N(C)/N=N/c1ccc(C(C)=O)cc1 | 13.9 h | 1.51 | 2.3 h |
| CC(=O)NCC(=O)N(C)/N=N/c1ccc(C#N)cc1 | 7.6 h | 1.1 | 1.2 h |
| CCOC(=O)c1ccc(/N=N/N(C)C(=O)[C@H](C)NC(C)=O)cc1 | 15.7 h | 2.52 | 4.6 h |
